These results are taken from paper PMC3516921 (ChemMedChem, 2012).

Series [1] has as its target human cannabinoid CB2 receptors (Homo sapiens, UniProt P34972). The series is described as follows: [35S]GTPγS binding assay on hCB2-CHO cell membranes. The conditions noted are these: for Functional effect on [35S]GTPγS binding: hCB2-CHO cell membranes. It counts as biochemical. On the technique in general: Binding of GTPγS marks nucleotide exchange on a G protein.
Series [2] can be described thus: Experimental logP determined by HPLC. In kind it is physicochemical. The settings on record: RP-18 column; for chromatographic logP: reversed-phase HPLC; for logP Exp: HPLC, MeOH/H2O, extrapolated to zero organic solvent.
Series [3] addresses human cannabinoid type 1 receptor (Homo sapiens, UniProt P21554). Briefly: CB1 receptor competitive binding assay with [3H]CP-55,940.
In series [4] the target is human cannabinoid type 2 receptor (Homo sapiens, UniProt P34972). The series is described as follows: CB2 receptor competitive binding assay with [3H]CP-55,940. The conditions noted are these: for S.I. (selectivity index for CB2, Ki(CB1)/Ki(CB2)): Ki(CB1)/Ki(CB2) ratio.
In another series the target is CB2 receptor (Homo sapiens, UniProt P34972). Briefly: On-line screening on immobilized CB1/CB2-OT column. The settings on record: 0.25 nM [3H]-Win-55,1212 marker, 10 nM compound. It counts as binding.
The test system of the next series is human liver microsomes. The series is described as follows: CYP-dependent in vitro metabolism in human liver microsomes. In kind it is in vitro ADME. For orientation: Liver microsomes are a subcellular fraction often used to study metabolism.
In series [5] the test system is formalin-induced nocifensive behaviour. The series is described as follows: Formalin test of acute peripheral and inflammatory pain. In kind it is in vivo. The settings on record: mice; for Effect on 2nd phase of formalin-induced nocifensive behaviour: 3 mg/kg ip, 15 min before formalin; for Effect of AM630 pre-treatment on the antinociceptive effect of the compound: compound 3 mg/kg ip + AM630 1 mg/kg ip 5 min before. In outline:
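Mice (n = 8–10 per group, randomly assigned) received test compound ip (1 or 3 mg/kg) or vehicle 15 min before formalin (1.25% in saline, 30 μl, dorsal hind paw). Where used, AM630 (1 mg/kg ip) was given 5 min before compound. A blinded observer timed lifting, favouring, licking, shaking and flinching in 5-min bins over 0–10 min (early phase) and 20–60 min (late phase). Analysis was one-way ANOVA with Tukey-Kramer.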

Another series is described as follows: Kinetic solubility. It counts as physicochemical. The conditions noted are these: water with 5% DMSO, 18 h incubation.
Where [6] appears, read: read-out: CB1 Ki, mean ± SD, at least three experiments in duplicate.
The mark [7] stands for this setting: read-out: CB2 Ki, mean ± SD, at least three experiments in duplicate.
Where [8] appears, read: mean ± SD, at least three experiments in duplicate.

In brackets after ≈: the same amount, converted by molar mass. Where two headings read alike, the source gives them in different places.

Broadly, the Emax is the size of the effect at its maximum, as opposed to the concentration needed. As for `CCCCCCC(C)(C)c1ccc([C@@H]2C[C@H](O)CC[C@H]2CCCO)c(O)c1` [CP55940, (−)-cis-3-[2-hydroxy-4-(1,1-dimethylheptyl)phenyl]-trans-4-(3-hydroxypropyl)cyclohexanol, reference compound], the Emax in series [1] turned out to be 84.7%.
For orientation: chromatographic logP means a lipophilicity value derived from retention on a column. Low readings indicate a more hydrophilic compound, high ones a more lipophilic compound. As a reminder, the Ki is the equilibrium dissociation constant of an inhibitor or competing ligand from its target. In the case of `CCCCCn1cc(-c2cn(C34CC5CC(CC(C5)C3)C4)nn2)c(=O)c2cc(-c3ccc(OC(C)C)cc3)ccc21` [Compound 5, 1-(Adamantan-1-yl)-4-[6-(4-(2-propyloxy)phenyl]-1,4-dihydro-4-oxo-1-pentylquinolin-3-yl]-1H-1,2,3-triazole], the chromatographic logP in series [2] turned out to be 7.78. In series [3], this compound had an inhibition constant (Ki) greater than 10000 nM. Further, in series [4], the Ki came to 1680 ± 24.5 nM and the “S.I. (selectivity index for CB2, Ki(CB1)/Ki(CB2))” value is greater than 6.
For `CCCCCn1cc(-c2nc(C34CC5CC(CC(C5)C3)C4)no2)c(=O)c2cc(-c3ccc(OC(C)C)cc3)ccc21` [Compound 7, 3-(Adamantan-1-yl)-5-[6-(4-(2-propyloxy)phenyl]-1,4-dihydro-4-oxo-1-pentylquinolin-3-yl]-1,2,4-oxadiadole], the “Displacement of marker ligand from OT column” value on CB2 receptor is listed as “very little displacement”. In addition, the “logP Exp” value in series [2] is recorded as 7.71. The Ki in series [3] (setting [6]) and in series [4] (setting [7]) was greater than 10000 nM throughout.
In the case of `CCCCCn1cc(-c2cn(C34CC5CC(CC(C5)C3)C4)nn2)c(=O)c2cc(Br)ccc21` [Compound 8, 1-(Adamantan-1-yl)-4-(6-bromo-1,4-dihydro-4-oxo-1-pentylquinolin-3-yl)-1H-1,2,3-triazole], the chromatographic logP in series [2] was determined as 5.83. Besides, the values for the Ki in series [3] and in series [4] were greater than 10000 nM and 32.2 ± 1.2 nM, respectively.
With `CCCCCn1cc(-c2nnc(C34CC5CC(CC(C5)C3)C4)o2)c(=O)c2cc(Br)ccc21` [Compound 9, 2-(Adamantan-1-yl)-5-(6-bromo-1,4-dihydro-4-oxo-1-pentylquinolin-3-yl)-1,3,4-oxadiadole], in series [2], the “logP Exp” value is recorded as 5.15. In addition, the values for the Ki in series [3] (setting [6]) and in series [4] (setting [7]) were greater than 10000 nM and 250 ± 8.6 nM, respectively. Further, the “S.I. (selectivity index for CB2, Ki(CB1)/Ki(CB2))” value in series [4] is given as greater than 40.
`CCCCCn1cc(-c2nc(C34CC5CC(CC(C5)C3)C4)no2)c(=O)c2cc(Br)ccc21` [Compound 10, 3-(Adamantan-1-yl)-5-(6-bromo-1,4-dihydro-4-oxo-1-pentylquinolin-3-yl)-1,2,4-oxadiadole]: the “logP Exp” value in series [2] is 5.77. Also, the Ki in series [3] (setting [6]) turned out to be 208 ± 5.5 nM; in series [4] (setting [7]), 2.7 ± 0.8 nM. Moreover, in series [4], the “S.I. (selectivity index for CB2, Ki(CB1)/Ki(CB2))” value was 76.
In turn, `CCCCCn1cc(-c2cn(C34CC5CC(CC(C5)C3)C4)nn2)c(=O)c2cc(-c3ccco3)ccc21` [Compound 11, 1-(Adamantan-1-yl)-4-[6-(furan-2-yl)-1,4-dihydro-4-oxo-1-pentylquinolin-3-yl]-1H-1,2,3-triazole] displayed a chromatographic logP in series [2] of 5.18. Moreover, in the series on human liver microsomes (0.5 mg microsomal protein, 60 min incubation), the “Vmax (formation rate)” value was 0.16±0.01 nmol x min^−1 × mg^1 protein. Further, the “CYP isoforms involved in metabolism (inhibition study)” value in the series with human liver microsomes (human liver microsomes) is “CYP3A4 is the major isoform involved, while CYP1A and CYP2A are only partially implicated”. Besides, the Metabolite identified result in the series with human liver microsomes (human liver microsomes, HPLC-MS) is given as “side chain hydroxylated derivative 32 as its only metabolite”. Moreover, in series [1], the Emax is -52% and the “Functional effect on [35S]GTPγS binding” value was “inverse agonist effects”. The Ki in series [3] is greater than 10000 nM. Further, in series [5], the “Effect on 2nd phase of formalin-induced nocifensive behaviour” value is on record as “significant reduction” and the “Effect of AM630 pre-treatment on the antinociceptive effect of the compound” value is “completely abolished”.
One may read the EC50 as the concentration needed to bring the measured effect to its halfway point. Read a low EC50 as a more potent agent. By Solubility is commonly meant how much of the substance goes into solution per volume. Higher therefore signals a readily soluble substance. Take `CCCCCn1cc(-c2nnc(C34CC5CC(CC(C5)C3)C4)o2)c(=O)c2cc(-c3ccco3)ccc21` [Compound 12, 2-(Adamantan-1-yl)-5-[6-(furan-2-yl)-1,4-dihydro-4-oxo-1-pentylquinolin-3-yl]-1H-1,3,4-oxadiadole]: the “logP Exp” value in series [2] is recorded as 5.26. This compound also had an EC50 in series [1] ([35S]GTPγS binding, 95% confidence limits in brackets) of 57.6 nM. Besides, the “Functional effect on [35S]GTPγS binding” value in series [1] is reported as “inverse agonist effects”. Moreover, the Emax in series [1] (percentage change in [35S]GTPγS binding, 95% confidence limits in brackets) is −46.6% (−52.5 and −40.6%). In the series “Kinetic solubility”, this compound had a Solubility of 128 µg/mL (≈ 265 µM). Further, in series [3] (setting [6]), the inhibition constant (Ki) was greater than 10000 nM. The “S.I. (selectivity index for CB2, Ki(CB1)/Ki(CB2))” value in series [4] was greater than 1543. The inhibitory constant (Ki) in series [4] (setting [7]) amounted to 6.5 ± 2.2 nM. Moreover, in series [5], the “Effect on 2nd phase of formalin-induced nocifensive behaviour” value is on record as “significant reduction” and the “Effect of AM630 pre-treatment on the antinociceptive effect of the compound” value is “did not induce any change”.
For the compound `CCCCCn1cc(-c2nc(C34CC5CC(CC(C5)C3)C4)no2)c(=O)c2cc(-c3ccco3)ccc21` [Compound 13, 3-(Adamantan-1-yl)-5-[6-(furan-2-yl)-1,4-dihydro-4-oxo-1-pentylquinolin-3-yl]-1H-1,2,4-oxadiadole], the “logP Exp” value in series [2] is given as 6.38. This compound also yielded a Solubility in the series “Kinetic solubility” of 7 µg/mL (≈ 14.5 µM). Moreover, the inhibition constant (Ki) in series [3] (setting [6]) worked out at 33 ± 0.6 nM; in series [4] (setting [7]), 0.4 ± 0.1 nM. The “S.I. (selectivity index for CB2, Ki(CB1)/Ki(CB2))” value in series [4] is reported as 82.
For the compound `CCCCCn1c(=O)c(-c2cn(C34CC5CC(CC(C5)C3)C4)nn2)cc2ccccc21` [Compound 15, 1-(Adamantan-1-yl)-4-(1-pentylquinolin-2(1H)-one)-1H-1,2,3-triazole], the Ki in series [3] (setting [6]) was 321.9 ± 2.1 nM; in series [4] (setting [7]) it was 11.1 ± 3.6 nM. The “S.I. (selectivity index for CB2, Ki(CB1)/Ki(CB2))” value in series [4] came out at 29.
For `CCCCCOc1nc2ccccc2cc1-c1cn(C23CC4CC(CC(C4)C2)C3)nn1` [Compound 16, 1-(Adamantan-1-yl)-4-[2-(pentyloxy)quinoline]-1H-1,2,3-triazole], the results for the Ki in series [3] (read-out: CB1 Ki) and in series [4] (setting [7]) were 3415 ± 9.8 nM and 12.6 ± 4.3 nM, respectively. The “S.I. (selectivity index for CB2, Ki(CB1)/Ki(CB2))” value in series [4] worked out at 271.
Consider `O=c1c(-c2cn(C34CC5CC(CC(C5)C3)C4)nn2)c[nH]c2ccc(-c3ccco3)cc12` [Compound 29, 3-(1-Adamantyl-1H-1,2,3-triazol-4-yl)-6-(furan-2-yl)quinolin-4(1H)-one], for which, in series [3] (setting [8]), the “CB1 Ki” value is given as “no affinity”. Further, the Ki in series [3] (setting [6]) and in series [4] (setting [7]) was greater than 10000 nM throughout. The “CB2 Ki” value in series [4] (setting [8]) was “no affinity”.
Turning to `CC(O)CCCn1cc(-c2cn(C34CC5CC(CC(C5)C3)C4)nn2)c(=O)c2cc(-c3ccco3)ccc21` (stereo not shown) [Compound 32, 3-(1-Adamantyl-1H-1,2,3-triazol-4-yl)-6-(furan-2-yl)-1-(4-hydroxypentyl)quinolin-4(1H)-one], the values for the inhibition constant Ki in series [3] (setting [6]) and in series [4] (setting [7]) were greater than 10000 nM and 190 ± 10 nM, respectively. Moreover, the “S.I. (selectivity index for CB2, Ki(CB1)/Ki(CB2))” value in series [4] is on record as greater than 52. The “Loss of potency versus parent compound 11” value in series [4] (racemic form) was found to be 150 fold.
